# According to ChEMBL document CHEMBL1157635, “Synthesis, radiofluorination, and hypoxia-selective studies of FRAZ: A configurational and positional analogue of the clinical hypoxia marker, [18F]-FAZA” (Bioorg Med Chem, 2010):
# What was measured:
# [1] = Partition coefficient, log P by HPLC; format: physicochemical; conditions: octanol/water
# How it was run: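 Reverse-phase analytical HPLC with a gradient solvent system. Retention time compared with IAZA, FAZA and AZA standards, and P interpolated from a plot.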
# HCT-116 = test: Hypoxia radiosensitization activity in human HCT116 cells assessed as sensitizer enhancement ratio at 100 uM after 24 hrs by [60]Co X-ray source based clonogenic survival assay; format: functional
# How it was run: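 HCT-116 cells pre-incubated 20 h, then exposed to 100 µM (from 10 mM stock in 95% ethanol) for 24 h. Hypoxic dishes degassed by six vacuum/N2 cycles, normoxic kept in air, then shaken 30 min. Irradiated with 60Co at 0–20 Gy. Cells replated and grown 10–14 days at 37 °C, colonies stained, surviving fractions counted, triplicate.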
# [2] = Toxicity in Kirsten virus transformed mouse KBALB cells at < 10 mM assessed as reduction of cell survival after 72 hrs by MTT assay; format: cell-based
# How it was run: (§1)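 Exponentially growing cells seeded at 8 × 10² cells/well and pre-incubated 24 h at 37 °C (5% CO2). Compound added in growth medium over 10^-7 to 10^-3 M, with medium-only controls, for 72 h. MTT then added for 4 h, formazan dissolved in DMSO and absorbance read at 540 nm.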
# 143B = test: Toxicity in human 143B cells at < 10 mM assessed as reduction of cell survival after 72 hrs by MTT assay; format: cell-based; how it was run: as §1
# [3] = Toxicity in human 143B-LTK cells at < 10 mM assessed as reduction of cell survival after 72 hrs by MTT assay; format: cell-based; how it was run: as §1
# EMT6 [4] = test: Toxicity in mouse EMT6 cells at < 10 mM assessed as reduction of cell survival after 72 hrs by MTT assay; format: cell-based; conditions: emt6, 72 h; how it was run: as §1
# EMT6 [5] = test: Toxicity in mouse EMT6 cells at 1 mM assessed as reduction of cell survival after 72 hrs by MTT assay; format: cell-based; conditions: emt6, 72 h, 1000 µM; how it was run: as §1
# [6] = Toxicity in Kirsten virus transformed mouse KBALB-STK cells at < 10 mM assessed as reduction of cell survival after 72 hrs by MTT assay; format: cell-based; how it was run: as §1
logP [1],SMILES,Ratio (HCT-116),Activity [2],Activity (143B),Activity [3],Activity (EMT6 [4]),Activity (EMT6 [5]),Activity [6]
1.1,O=[N+]([O-])c1nccn1[C@H]1O[C@H](CF)[C@@H](O)[C@@H]1O,1.25,–,–,–,–,–,–
1.08,O=[N+]([O-])c1nccn1[C@H]1O[C@H](CO)[C@@H](O)[C@H]1F,1.4,Non-toxic,Non-toxic,Non-toxic,Non-toxic,Non-toxic,Non-toxic
